Holding throughout (type): ADME
Series [1] can be described thus: Compound was evaluated, at a concentration of 40 mM acid, for its ability to increase the solubility of sickle haemoglobin. As to conditions: 40000 µM. In a few lines: (§1)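 Sodium salt of acid (made with 1 equiv NaHCO3, 0.18 M stock in 0.15 M phosphate pH 7.4) diluted into HbS (~35 g %, 0.15 M phosphate), deoxygenated with dithionite, sealed in EPR tubes; final drug 5–40 mM. Spun alongside deoxy-HbS buffer control and 40 mM phenylalanine control; solubility at 35 °C, g/dL. Ratio = drug/control solubility; % increase relative to initial minus control; SD reported.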

A short description of series [2]: Compound was evaluated, at a concentration of 5 mM acid, the solubility ratio is obtained by dividing the solubility of sickle hemoglobin (HbS) with the compound (grams per deciliter) by the solubility of the untreated sample (grams per deciliter). As to conditions: 5000 µM. In a few lines: as §1
Series [3] in a line: Compound was evaluated, at a concentration of 10 mM acid, the solubility ratio is obtained by dividing the solubility of sickle hemoglobin (HbS) with the compound (grams per deciliter) by the solubility of the untreated sample (grams per deciliter). Conditions: 10000 µM. In a few lines:
as §1

The nature of series [4]: Compound was evaluated, at a concentration of 20 mM acid, for its ability to increase the solubility of sickle hemoglobin. Conditions: 20000 µM. In a few lines: as §1
Series [5] in a line: Compound was evaluated, at a concentration of 5 mM acid, for its ability to increase the solubility of sickle hemoglobin. As to conditions: 5000 µM. In a few lines: as §1
Series [6] can be described thus: Compound was evaluated, at a concentration of 40 mM acid, the solubility ratio is obtained by dividing the solubility of sickle hemoglobin (HbS) with the compound (grams per deciliter) by the solubility of the untreated sample (grams per deciliter). As to conditions: 40000 µM. In a few lines:
as §1

A short description of series [7]: Compound was evaluated, at a concentration of 10 mM acid, for its ability to increase the solubility of sickle hemoglobin. As to conditions: 10000 µM. In a few lines:
as §1

A short description of series [8]: Compound was evaluated, at a concentration of 20 mM acid, the solubility ratio is obtained by dividing the solubility of sickle hemoglobin (HbS) with the compound (grams per deciliter) by the solubility of the untreated sample (grams per deciliter). As to conditions: 20000 µM. A digest of the protocol: as §1
Series [9] can be described thus: Compound was evaluated, at a concentration of 40 mM acid, for its ability to increase the solubility of sickle hemoglobin. Conditions: 40000 µM. A digest of the protocol: as §1

As for `O=C(O)COCc1ccc(Cl)c(Cl)c1`, the HbS solubilized in series [1] was 88%; in [4], 82.3%; in series [5] it was 22.1%; in series [7], 42.6%. In addition, the Solubility ratio was 1.087 in [2], 1.166 in series [3], 1.345 in series [6] and 1.321 in series [8].

In the case of `C=C(CC)C(=O)c1ccc(OCC(=O)O)c(Cl)c1Cl` [ETHACRYNIC ACID], the Solubility ratio in series [2] is listed as 1.106; in series [3], 1.166; in series [6], 1.375; in series [8], 1.317. The HbS solubilized in series [9] worked out at 89.4%; in series [4], 76.2%; in series [5], 25.3%; in [7] it was 39.5%.

For `O=C(O)COCc1ccc(Br)cc1`, the Solubility ratio in series [2] was 1.059; in series [3], 1.118; in series [6], 1.398; in series [8], 1.233. The HbS solubilized is reported as 87.7% in series [9], 51% in [4], 13% in series [5] and 25.8% in series [7].

(Values after ChEMBL document CHEMBL1122555, “Design, synthesis, and testing of potential antisickling agents. 3. Ethacrynic acid” (J Med Chem, 1984).)
